Active and inactive are the calls of the source. No cut-off for these calls is given here.

Experimental findings from ChEMBL document CHEMBL5329223, “Newly synthesized 6-substituted piperazine/phenyl-9-cyclopentyl containing purine nucleobase analogs act as potent anticancer agents and induce apoptosis via inhibiting Src in hepatocellular carcinoma cells” (RSC Med Chem, 2023) are described below.

Assay [1] has as its system SNU-423. Put plainly: Cytotoxicity against human SNU-423 cells assessed as cell growth inhibition incubated for 72 hrs by SRB assay. The note with it: SNU-423, 72 h. It counts as functional, cell-based. The method, boiled down:
(§1)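 Cells seeded at 1000–3000 per well, treated after 24 h with 2.5–40 μM (40, 20, 10, 5, 2.5 μM) for 72 h, in duplicate or triplicate; DMSO negative control. Fixed with 10% TCA 1 h at 4 °C, stained with 0.4% SRB in 1% acetic acid, dye solubilized in 10 mM TBS, A515 read; OD normalized to DMSO control, IC50 from growth-inhibition curves.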

The test system of assay [2] is SNU-398. Nature of the assay: Cytotoxicity against human SNU-398 cells assessed as cell growth inhibition incubated for 72 hrs by SRB assay. It counts as functional, cell-based. The note with it: SNU-398, 72 h. Put shortly:
as §1
Background: Sulforhodamine B stains cellular protein and so reports cell mass.

The test system of assay [3] is HCT-116. Put plainly: Cytotoxicity against human HCT-116 cells assessed as cell growth inhibition incubated for 72 hrs by SRB assay. The class given is functional, cell-based. The note with it: HCT-116, 72 h. Put shortly:
as §1

Assay [4] deals with Huh-7. Nature of the assay: Induction of apoptosis in human Huh-7 cells assessed as increase in PARP-1 cleavage at 5 uM incubated for 72 hrs by Western blot analysis. The class given is functional, cell-based. Put shortly:
(§2)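 Huh7 cells (300 000 per dish) treated 24 h after seeding with 5 μM or DMSO for 72 h. Immunoblot for PARP-1, phospho-Src Tyr416, Src, Rb, phospho-Rb Ser807/811, Cdk2; calnexin and actin as loading controls.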

In assay [5] the test system is Huh-7. Put plainly: Cytotoxicity against human Huh-7 cells assessed as cell growth inhibition incubated for 72 hrs by SRB assay. The class given is functional, cell-based. The note with it: Huh-7, 72 h. The method, boiled down:
as §1

Assay [6] deals with SNU-475. Nature of the assay: Cytotoxicity against human SNU-475 cells assessed as cell growth inhibition incubated for 72 hrs by SRB assay. The class given is functional, cell-based. The note with it: SNU-475, 72 h. The method, boiled down: as §1
Assay [7] deals with MCF7. Put plainly: Cytotoxicity against human MCF7 cells assessed as cell growth inhibition incubated for 72 hrs by SRB assay. The note with it: MCF7, 72 h. It counts as functional, cell-based. Put shortly:
as §1

Assay [8] concerns Hep 3B2. Put plainly: Cytotoxicity against human Hep3B cells assessed as cell growth inhibition incubated for 72 hrs by SRB assay. The class given is functional, cell-based. The method, boiled down:
as §1

The subject of assay [9] is Huh-7. Nature of the assay: Upregulation of intracellular ATP level in human Huh-7 cells at 5 uM incubated for 72 hrs by Kinase Glo assay. The class given is functional, cell-based. The method, boiled down:
(§3)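 Huh7 and Mahlavu cells grown 24 h, then treated with 5 μM for 72 h. Lysates protein-normalized by Bradford; ATP read by Kinase-Glo Plus luminescence per kit protocol. Staurosporine positive control, DMSO negative control.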

The subject of assay [10] is PLC. Nature of the assay: Cytotoxicity against human PLC cells assessed as cell growth inhibition incubated for 72 hrs by SRB assay. The class given is functional, cell-based. Put shortly: as §1
The test system of assay [11] is SNU-387. Put plainly: Cytotoxicity against human SNU-387 cells assessed as cell growth inhibition incubated for 72 hrs by SRB assay. The note with it: SNU-387, 72 h. It counts as functional, cell-based. Put shortly: as §1
For assay [12], the system named is Mahlavu. Nature of the assay: Cytotoxicity against human Mahlavu cells assessed as cell growth inhibition incubated for 72 hrs by SRB assay. The class given is functional, cell-based. Put shortly:
as §1

Assay [13] is described as follows: Cytotoxicity against human FOCUS cells assessed as cell growth inhibition incubated for 72 hrs by SRB assay. It counts as functional, cell-based. The method, boiled down: as §1
Assay [14] deals with Mahlavu. Nature of the assay: Upregulation of intracellular ATP level in human Mahlavu cells at 5 uM incubated for 72 hrs by Kinase Glo assay. It counts as functional, cell-based. The method, boiled down:
as §3
On the technique in general: In Kinase-Glo more light means more ATP remaining.

The test system of assay [15] is SNU-182. Nature of the assay: Cytotoxicity against human SNU-182 cells assessed as cell growth inhibition incubated for 72 hrs by SRB assay. It counts as functional, cell-based. The note with it: SNU-182, 72 h. Put shortly: as §1
In assay [16] the test system is Huh-7. Put plainly: Cytotoxicity against human Huh-7 cells assessed as cell growth inhibition at 0.625 to 5 uM measured upto 72 hrs by RT-CES analysis. The class given is functional, cell-based. The note with it: dose 0.625-5 µM. Put shortly:
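Huh7 cells, 2000 per well, treated 24 h after seeding alongside DMSO control; cell index from impedance recorded every 30 min; plots for each concentration normalized to DMSO-treated cells.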

Assay [17] deals with SNU-449. Nature of the assay: Cytotoxicity against human SNU-449 cells assessed as cell growth inhibition incubated for 72 hrs by SRB assay. It counts as functional, cell-based. The note with it: SNU-449, 72 h. Put shortly:
as §1

Assay [18] has as its system Huh-7. Nature of the assay: Induction of morphological changes in human Huh-7 cells assessed as horseshoe-like condensed nuclei at 5 uM incubated for 72 hrs by Hoechst 33258 dye based microscopy. It counts as functional, cell-based. Put shortly:
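Huh7 cells on coverslips (50 000 per well) given 5 μM or DMSO 24 h after seeding for 72 h; permeabilized with ice-cold methanol 10 min, Hoechst 33258 stain 5 min in the dark, imaged by fluorescence microscopy with 40× objective.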

In assay [19] the test system is HepG2. Nature of the assay: Cytotoxicity against human HepG2 cells assessed as cell growth inhibition incubated for 72 hrs by SRB assay. It counts as functional, cell-based. The note with it: HepG2, 72 h. Put shortly: as §1
For assay [20], the system named is Huh-7. Put plainly: Induction of cell cycle arrest in human Huh-7 cells assessed as increase in accumulation of cells at subG1 phase at 5 uM incubated for 72 hrs by PI staining based flow cytometry. It counts as functional. Put shortly:
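Huh7 and Mahlavu cells serum-starved 24 h to synchronize, then given 5 μM or DMSO in fresh growth medium for 72 h. Trypsinized, fixed in ice-cold 70% ethanol at least 3 h at −20 °C, PI-stained with a cell cycle kit, analyzed by flow cytometry for SubG1.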
For orientation: Flow cytometry measures light scatter and fluorescence of single cells or particles in a stream.

The target in assay [21] is Proto-oncogene tyrosine-protein kinase Src (Homo sapiens) (UniProt P12931). Nature of the assay: Inhibition of Src activation in human Huh-7 cells assessed as decrease in phosphorylated Src level at 5 uM incubated for 72 hrs by Western blot analysis. The class given is cell-based. Put shortly:
as §2

Proto-oncogene tyrosine-protein kinase Src (Homo sapiens), sequence (P12931 2-536 limits assumed): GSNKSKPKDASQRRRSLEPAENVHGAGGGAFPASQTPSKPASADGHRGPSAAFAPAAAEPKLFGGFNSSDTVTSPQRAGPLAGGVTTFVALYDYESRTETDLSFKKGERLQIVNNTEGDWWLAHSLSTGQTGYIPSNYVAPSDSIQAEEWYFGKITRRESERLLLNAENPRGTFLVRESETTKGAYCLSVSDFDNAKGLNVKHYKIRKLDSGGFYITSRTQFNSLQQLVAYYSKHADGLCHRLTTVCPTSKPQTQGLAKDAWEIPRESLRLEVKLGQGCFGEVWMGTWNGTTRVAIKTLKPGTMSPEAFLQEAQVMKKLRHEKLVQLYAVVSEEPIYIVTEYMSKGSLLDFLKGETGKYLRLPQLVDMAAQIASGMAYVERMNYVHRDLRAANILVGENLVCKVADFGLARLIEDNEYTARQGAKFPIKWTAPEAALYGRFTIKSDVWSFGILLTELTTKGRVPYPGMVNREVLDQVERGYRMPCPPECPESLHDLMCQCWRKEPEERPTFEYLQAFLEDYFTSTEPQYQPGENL

What is called IC50 is the concentration at which inhibition is half-maximal. On to `COc1ccc(N2CCN(c3ncnc4c3ncn4C3CCCC3)CC2)cc1`, for which the IC50 in assay [1] is 15 µM; in assay [2], 0.3 µM; in [3] it was 5 µM; in [5], 1.3 µM; in assay [6], 13 µM; in assay [7] it was 1 µM. Besides, the IC50 in assay [8] was 0.3 µM; in [10], 9.3 µM; in assay [11], 38 µM; in assay [12] it was 0.6 µM; in [13], 2.6 µM; in assay [15], 13 µM. Moreover, the IC50 in assay [17] amounted to 2 µM; in assay [19], 0.3 µM. Also, the result in assay [4], in assay [18] and in assay [20] was Active. Besides, the result in assay [9] and in [14] was inactive. In addition, the “growth inhibition (GI)” value in assay [16] is “Active”.

Consider `Clc1ccc(N2CCN(c3ncnc4c3ncn4C3CCCC3)CC2)cc1`, for which the IC50 in assay [1] came to 4 µM; in assay [2] it was 1.8 µM; in assay [3], 0.6 µM; in assay [5] it was 0.1 µM; in [6] it was 12.3 µM; in assay [7], 4.1 µM. Moreover, the IC50 turned out to be 0.4 µM in assay [8]; 19.3 µM in assay [10]; 2 µM in [11]; 4 µM in assay [12]; 2 µM in [13]; 12.2 µM in assay [15]. Further, the IC50 amounted to 6.9 µM in assay [17] and 0.01 µM in [19]. The outcome in [9] and in assay [14] was inactive. The “growth inhibition (GI)” value in assay [16] was “Active”. Further, in assay [21], the inhibition entry is “Active”. The result in assay [18] and in [20] was Active.

Turning to `Fc1ccc(N2CCN(c3ncnc4c3ncn4C3CCCC3)CC2)cc1`, the IC50 was 16 µM in assay [1]; 1 µM in [2]; 1.6 µM in [3]; 1.5 µM in assay [5]; 7 µM in [6]; 9.1 µM in assay [7]. Besides, the IC50 came out at 4.3 µM in [8]; 6 µM in [10]; 26 µM in assay [11]; 7 µM in assay [12]; 1.5 µM in assay [13]; 41 µM in assay [15]. Also, the values for the IC50 in assay [17] and in assay [19] were 3.3 µM and 0.5 µM, respectively. Moreover, the result in assay [4], in [18] and in assay [20] was Active. Besides, the outcome in assay [9] and in assay [14] was inactive. The “growth inhibition (GI)” value in assay [16] is “Active”.
